Screening results deposited in PubChem by several laboratories.
Hits are enriched below; roughly 1.8% of the tested compounds scored in any of these assays.
NSD2 HMT inh: inhibitors of human histone methyltransferase NSD2; inhibition, % at 12.5 µM; NSD2 peptide methylation, AlphaScreen, 120 min; 310,000 compounds, 0.54% hits; O96028; in the data active = inhibition above about 50%
MBD2 inh: MBD2-methylated oligo binding inhibition. AID 686964. TR-FRET, MBD2 binding to methylated oligonucleotide. inhibition, % at 4.4 µM. 370,000 compounds, 0.31% hits. Q9UBB5; in the data active = inhibition above about 13%
Casp6 inh: blocks human caspase-6 cleavage activity; purified caspase-6, Z-VEID-R110 cleavage fluorescence; 350,000 compounds, 0.53% hits; inhibition, % at 12.5 µM;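 active = mean inhibition across replicates at least about 35%, with every replicate also reaching that limit, limit read from the data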;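 note: 0% = median of neutral control wells and 100% = no fluorescence left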
Target sequence (P55212 24-179 limits assumed): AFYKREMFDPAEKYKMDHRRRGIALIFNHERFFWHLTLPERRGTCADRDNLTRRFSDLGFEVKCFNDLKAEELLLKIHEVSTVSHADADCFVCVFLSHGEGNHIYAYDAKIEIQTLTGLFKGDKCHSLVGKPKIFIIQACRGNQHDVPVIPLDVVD
Target sequence (P55212 194-293 limits assumed): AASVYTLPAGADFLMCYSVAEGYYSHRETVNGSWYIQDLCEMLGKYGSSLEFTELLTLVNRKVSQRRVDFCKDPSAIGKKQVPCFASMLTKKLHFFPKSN
UHRF1 binding: human UHRF1 methylated DNA binding inhibitors | 370,000 compounds, 0.75% hits | AID 687016 | Q96T88 | UHRF1 binding to methylated oligo, TR-FRET | inhibition, % at 4.4 µM; in the data active = inhibition above about 21%;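 note: UHRF1 SRA domain binding a hemimethylated CpG hairpin DNA probe; 0% = median of test compound wells and 100% = reference inhibitor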
TDP2 absorb: blocks human TDP2 phosphodiesterase activity. recombinant TDP2, T5PNP hydrolysis, p-nitrophenol absorbance 415 nm. O95551. 370,000 compounds, 0.34% hits. inhibition, % at 12.8 µM. AID 720702;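 active = inhibition above the mean of all tested compounds plus 3 SD, set per campaign, cut at about 25% in these data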;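 note: 0% = DMSO with enzyme and 100% = buffer with substrate but no TDP2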
Target sequence (O95551 whole entry, looked up): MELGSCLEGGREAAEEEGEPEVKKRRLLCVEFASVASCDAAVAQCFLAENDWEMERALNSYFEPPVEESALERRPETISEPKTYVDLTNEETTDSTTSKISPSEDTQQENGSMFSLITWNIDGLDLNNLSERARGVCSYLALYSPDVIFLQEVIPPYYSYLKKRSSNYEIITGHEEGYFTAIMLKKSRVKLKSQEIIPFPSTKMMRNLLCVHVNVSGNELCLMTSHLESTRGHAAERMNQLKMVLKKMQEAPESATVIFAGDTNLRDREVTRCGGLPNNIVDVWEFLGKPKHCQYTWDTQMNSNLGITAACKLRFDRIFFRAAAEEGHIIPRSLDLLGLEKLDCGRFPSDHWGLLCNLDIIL
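test system = human TDP2 enzyme | input = TDP2 enzyme at 120 nM final | medium = 50 mM Tris-HCl pH 7.5 with Mg2+, KCl, DTT, BSA | also added = T5PNP substrate, 5 mM | times = 2 h at 37 °C | technique = epi absorbance | benchmarks = high control without enzyme, low control DMSO plus TDP2 | replication = each compound tested once, singlicate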
LEDGF integ inh: blocks HIV-1 LEDGF/p75-dependent DNA integration | 370,000 compounds, 0.64% hits | inhibition, % at 3.7 µM | TR-FRET IN-LEDGF/p75 DNA integration, Eu/Cy5 | AID 743269;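 active = inhibition above the screen-wide mean plus 3 SD, cut at about 13% in these data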;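 note: signal is the Cy5 over europium emission ratio at 671 and 618 nm; 0% = plate median of compound wells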
* hit, by the source's call; x = no result given; ! = not active in a repeat.

SMILES | NSD2 HMT inh | MBD2 inh | Casp6 inh | UHRF1 binding | TDP2 absorb | LEDGF integ inh
O=C(N[C@H]1CC[C@H](CCNC(=O)C2CCOCC2)O[C@H]1CO)c1ccccn1 | x | x | 1.8 | x | x | x
COc1ccccc1C(=O)Nc1ccccc1C(=O)N1CCCC1 | -2.2 | -7.6 | x | 0.4 | -12.2 | 3.7
COc1cccc(C#Cc2cnc3c(c2)C(=O)N([C@@H](C)CO)C[C@H](C)[C@@H](CN(C)C(=O)C2CC2)O3)c1 | x | x | 1.5 | x | x | x
COc1ccc(/C=C/C(=O)NCCNC(=O)c2ccccc2)cc1OC | -3.8 | 4.4 | 0.7 | 24.6* | 12.8 | 2.3
O=C(C1CC1)N1CCc2sccc2C1c1ccc(Cl)cc1 (centres undefined) | -2.6 | 3.7 | -2.1 | 50.7* | -1.4 | 5.3
O=C(NCC(c1cccs1)N1CCOCC1)c1ccc([N+](=O)[O-])cc1 (centres undefined) | -2.1 | 0.8 | x | 24.9* | -2.6 | -0.7
CO[C@H](CN(C)S(=O)(=O)c1ccc(Cl)cc1)[C@H](C)CN(C(=O)Nc1ccccc1F)[C@@H](C)CO | x | x | -1.9 | x | x | x
COc1ccccc1NC(=O)N[C@H]1CC[C@H](CCn2cc(-c3ccccc3OC)nn2)O[C@@H]1CO | x | x | -3.1 | x | x | x
CCOC(=O)C1=C(C)N=c2sc(=Cc3cc(Cl)c(OCC(=O)O)c(Cl)c3)c(=O)n2C1c1cccc(OC)c1 (centres undefined) | x | 0.1 | 37.6* | -0.6 | 9.4 | 6.9
CCCCC(=O)c1ccc(O)cc1 | 0.3 | -0.3 | 0.1 | -3.7 | 8.6 | -3.0
CCOc1ccc(CCNC(=O)C2CC(C)=CCC2C(=O)O)cc1OCC (centres undefined) | -2.7 | -5.8 | 35.9* | -0.3 | -0.6 | 1.2
CCN(CC)CCN(CC)Cc1ccccc1Br | 2.9 | 1.8 | 56.2* | 3.5 | 7.8 | 0.7
CCOC(=O)Cc1csc(NC(=O)c2c(-c3ccccc3)noc2C)n1 | -4.0 | -1.2 | -4.8 | 0.1 | 5.9 | -3.0
O=C(C[C@H]1CC[C@@H](NC(=O)Nc2cc(F)ccc2F)[C@H](CO)O1)NCc1ccncn1 | x | x | 1.5 | x | x | x
O=C(N/N=C/c1coc2ccccc2c1=O)c1cc(Br)ccc1O | 4.3 | 0.2 | 42.7* | -1.8 | -11.0 | 3.9
CCOc1cc(CNc2ccc3cn[nH]c3c2)ccc1OC | x | -1.1 | x | 4.9 | 29.9* | 0.8
O=C(N/N=C/c1ccc(-c2ccccc2C(=O)O)o1)c1cccs1 | 26.3 | -1.6 | x | 23.4* | 2.1 | 4.8
C[C@H](CO)N1C[C@H](C)[C@@H](CN(C)C(=O)Nc2ccc(C(F)(F)F)cc2)Oc2ncc(/C=C/c3ccccc3)cc2C1=O | x | x | 47.7* | x | x | x
COc1cc(C(=O)Nc2ccccc2SCc2cc(=O)n3nc(C)sc3n2)cc(OC)c1OC | 2.5 | 4.3 | -2.0 | 2.2 | 2.6 | -1.0
Cc1ccc(S(=O)(=O)N(C)C[C@H]2OCCCC[C@H](C)Oc3ccc(NC(=O)c4ccccc4)cc3C(=O)N([C@H](C)CO)C[C@H]2C)cc1 | x | x | -0.8 | x | x | x
Cc1ccccc1CN1[C@@H](C)[C@H](c2ccccc2)Oc2cccc(NCC(C)C)c2S1(=O)=O | x | -4.9 | 63.0* | -2.0 | -8.4 | 1.8
COc1cccc(C(=O)N/N=C(\C)c2ccc(NC(=O)Cc3ccccc3)cc2)c1OC | -1.7 | 4.7 | 3.3 | 1.8 | -5.3 | -1.0
Cc1noc(C)c1NC(=O)Nc1ccc2c(c1)C(=O)N([C@@H](C)CO)C[C@@H](C)[C@H](CN(C)C(=O)C1CCCCC1)OCCCC[C@@H](C)O2 | x | x | 1.5 | x | x | x
CCN(CC)C(=O)c1ccc(/C=C/c2c[nH]c3ccccc23)[n+](C)c1 | 36.4 | -49.8 | x | -175.3 | -8.2 | -0.1
COc1ccc(C(=O)C2CCCN(C(=O)c3c4c(nn3C)CCCC4)C2)cc1F (centres undefined) | -2.0 | 1.6 | -1.6 | 39.0* | 2.3 | -4.4
SMILES | NSD2 HMT inh | MBD2 inh | Casp6 inh | UHRF1 binding | TDP2 absorb | LEDGF integ inh
CC(C)C[C@@H](CN)NC(=O)c1nc[nH]c1C(=O)N[C@@H](Cc1c[nH]c2ccccc12)C(=O)CNC[C@H](C)NC(=O)c1nc[nH]c1C(=O)N[C@@H](CC(=O)O)C(=O)O | x | 7.3 | 14.5 | 22.4* | 0.0 | 5.9
COc1ccc(-c2ccc(SCC(=O)Nc3nccs3)nn2)cc1OC | -2.8 | 3.7 | 0.3 | 21.1* | -4.8 | 3.7
Cc1ccc(NC2=C(Cl)C(=O)c3ccccc3C2=O)cc1 | 0.6 | 1.1 | -6.8 | -0.2 | 7.9 | -1.4
O=C(Nc1ccc(Cl)cc1)N1C[C@H]2[C@@H](c3ccccc31)[C@@H](CO)N2CC1CCCCC1 | x | x | 1.3 | x | x | x
COc1ccc(Cc2c(-c3ccc(OC)c(OC)c3)nc3ccc(C)cn23)c(C)c1 | x | 6.8 | 0.4 | 24.4* | -1.1 | -0.8
CC(C)C[C@@H](CNCC(=O)[C@H](Cc1c[nH]c2ccccc12)NC(=O)c1[nH]cnc1C(=O)N[C@H](CN)CC(C)C)NC(=O)c1nc[nH]c1C(=O)N[C@@H](CC(=O)O)C(=O)O | x | 9.0 | 21.4 | 21.9* | 8.4 | 1.1
COc1ccc(S(=O)(=O)Nc2ccc3c(c2)C(=O)N([C@@H](C)CO)C[C@@H](C)[C@@H](CN(C)C(=O)CCCN(C)C)OCCCC[C@H](C)O3)cc1 | x | x | 0.2 | x | x | x
COc1ccc(CNC(=O)CSc2nc3ccccc3n2C(C)=O)cc1 | -4.6 | 7.3 | 2.3 | 23.7* | -13.0 | 5.3
O=C(CN1CCOCC1)NCC[C@H]1CC[C@H](NC(=O)c2ccccc2F)[C@@H](CO)O1 | x | x | -2.2 | x | x | x
O=S(=O)(c1cccc(F)c1)N1CCN(Cc2cccc(OCCO)c2)CC1 | x | x | -1.4 | x | x | x
O=C(COC(=O)c1cc(S(=O)(=O)N2CCOCC2)ccc1Cl)c1ccc[nH]1 | -0.2 | 1.8 | 7.9 | -2.0 | 2.0 | 2.8
Cc1c(C(=O)N2CCCCC2)c(S(=O)(=O)N2c3ccccc3CC2C)c(C)n1C (centres undefined) | -1.6 | 2.4 | -1.5 | 22.7* | -6.8 | 3.3
CC(=O)CCC(=O)NC1CCCc2c1cnn2-c1ccc(C(C)(C)C)cc1 (centres undefined) | -2.0 | 0.6 | -3.8 | 33.7* | 4.1 | -4.3
CCCNC(=O)Nc1ccc2c(c1)C(=O)N(C)C[C@@H](OC)[C@@H](C)CN(C(C)=O)[C@@H](C)CO2 | x | x | 1.6 | x | x | x
N#C/C(=C\C=C\c1ccccc1[N+](=O)[O-])C(=O)NCc1ccccc1 | 4.2 | 1.9 | -0.6 | -2.6 | 5.7 | 0.2
CCCCCCn1cc(CN2CC(N3CCN(C)CC3)CS2(=O)=O)nn1 (centres undefined) | x | 12.2 | -7.9 | 17.4 | 7.2 | -1.1
COC(=O)c1ccccc1S(=O)(=O)N1CCC(C(=O)OCC(=O)NCC(F)(F)F)CC1 | x | 3.5 | 0.5 | 8.0 | -16.1 | -6.6
COC(=O)CCCCCCCCCCN1CCCCC1 | 2.4 | -2.1 | x | -2.2 | 7.3 | 3.0
Cc1c(Nc2nc3ccccc3nc2N2CCN(c3ccccc3)CC2)c(=O)n(-c2ccccc2)n1C | 1.0 | -6.1 | x | 1.7 | -13.8 | 0.6
COc1cccc(C#Cc2ccc3c(c2)O[C@@H](CN(C)C(=O)c2ccccn2)[C@@H](C)CN([C@H](C)CO)S3(=O)=O)c1 | x | 2.7 | 0.2 | 22.2* | 6.2 | -1.5
C[C@@H]1CN([C@H](C)CO)C(=O)Cc2cc(NS(=O)(=O)c3cn(C)cn3)ccc2O[C@H]1CN(C)C | x | x | 0.7 | x | x | x
CCOC(=O)Cn1cc(CN2C(C(=O)OC)CN(Cc3ccc(OC)cc3)CCS2(=O)=O)nn1 (centres undefined) | x | 5.7 | x | 80.4* | 8.3 | 1.9
CCOC(=O)Cc1csc(NC(=O)c2c(C)noc2C)n1 | 0.0 | 8.3 | 19.5 | 24.0* | 1.4 | 0.8
